Most compounds without a hit are left out; they make up all but 1.5% or so of the library.
Platelet DG rel – modulates dense granule release in human platelets. inhibition, %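 (compounds screened at 7.5 µM in platelet-rich plasma)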. 300,000 tested, 0.22% active. AID 1663. human platelet-rich plasma, SFLLRN dense granule ATP release, luminescence;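 active means mean replicate score, as percent of positive control, at or above 50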
Myeloid diff MLP – myeloid differentiation induction; AID 624256; calls only at 10 µM; ER-HoxA9 myeloid progenitors, lysozyme-GFP differentiation, flow cytometry; 360,000 tested, 1% active;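 active means normalized GFP-positive differentiation at or above the plate's own cutoff, the solvent-only control mean plus 3 SD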;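 further: cells exposed to compound for four days before flow analysis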
SENP1 FRET inh – inhibitors of human SENP1 SUMO protease catalytic domain; Q9P0U3; recombinant SENP1 catalytic domain, CyPet-SUMO1-YPet FRET cleavage; inhibition, % at 10 µM; 360,000 tested, 0.21% active;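 active means inhibition at least 30% at 10 µM, raw YFP signal under a set limit, fluorescence ratio 0.5 to 1.5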;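 further: 0% = enzyme with DMSO and 100% = no enzyme wells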
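system = hSENP1 catalytic domain, recombinant | reagent = SFCypet-SUMO1-SFYpet substrate at 25 nM | doses = one dose per compound, 10 µM, 0.5% DMSO | incubation = enzyme reaction for 50 min at room temperature, dark | measured by = FRET, CFP and YFP emission | controls = no-enzyme low, enzyme-DMSO high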
VLA-4 inh – inhibition in a human VLA-4 binding assay; VLA-4 expressing cells, ligand binding flow cytometry; inhibition, % (about 7 µM as worked out from the volumes in the protocol); 330,000 tested, 0.2% active; AID 2557; in the data active means inhibition above about 50%
Target sequence (P13612 whole entry, looked up): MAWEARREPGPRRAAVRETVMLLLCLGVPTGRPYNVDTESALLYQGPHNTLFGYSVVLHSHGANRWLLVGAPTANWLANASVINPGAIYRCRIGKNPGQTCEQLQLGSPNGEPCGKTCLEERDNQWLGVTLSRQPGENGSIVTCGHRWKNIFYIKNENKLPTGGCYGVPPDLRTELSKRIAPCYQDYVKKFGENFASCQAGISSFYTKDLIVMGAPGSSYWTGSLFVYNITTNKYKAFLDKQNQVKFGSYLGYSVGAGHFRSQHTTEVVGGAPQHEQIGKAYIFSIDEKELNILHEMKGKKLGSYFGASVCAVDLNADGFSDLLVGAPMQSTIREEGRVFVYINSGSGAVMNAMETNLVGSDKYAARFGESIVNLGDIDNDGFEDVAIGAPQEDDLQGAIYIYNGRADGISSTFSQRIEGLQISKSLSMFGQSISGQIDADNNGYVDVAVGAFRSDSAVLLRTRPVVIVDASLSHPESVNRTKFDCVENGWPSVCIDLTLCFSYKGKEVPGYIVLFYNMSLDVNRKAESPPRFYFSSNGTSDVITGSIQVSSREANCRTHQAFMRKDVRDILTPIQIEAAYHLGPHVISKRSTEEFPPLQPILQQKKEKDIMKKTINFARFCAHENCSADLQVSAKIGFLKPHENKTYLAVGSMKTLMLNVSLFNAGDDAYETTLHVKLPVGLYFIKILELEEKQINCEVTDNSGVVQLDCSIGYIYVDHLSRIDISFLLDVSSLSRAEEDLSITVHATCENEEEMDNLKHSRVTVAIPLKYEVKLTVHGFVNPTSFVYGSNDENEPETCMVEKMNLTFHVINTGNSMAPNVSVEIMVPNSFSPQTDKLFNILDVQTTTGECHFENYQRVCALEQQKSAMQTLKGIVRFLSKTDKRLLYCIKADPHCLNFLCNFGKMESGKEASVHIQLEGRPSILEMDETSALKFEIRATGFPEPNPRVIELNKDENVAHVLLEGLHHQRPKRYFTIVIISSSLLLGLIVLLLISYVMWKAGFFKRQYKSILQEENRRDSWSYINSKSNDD
VLA-4 allo CP – confirmation of allosteric modulators of human VLA-4 integrin; 1,300 tested, 2% active; shares compounds with VLA-4 inh; U937 cells, HUTS-21 LIBS mAb binding, flow cytometry; LDV ligand present at threefold Kd; inhibition, % at 6.7 µM; AID 2813; in the data active means inhibition above about 40%;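 further: 0% = ligand without compound and 100% = no ligand background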
Numbers without * were called inactive; i = inactive; x = no result shown; ! = not confirmed by another sample.

SMILES	Platelet DG rel	Myeloid diff MLP	SENP1 FRET inh	VLA-4 inh	VLA-4 allo CP
CC(C)(C)OC(=O)N/N=C/c1ccc(Br)cc1	15.3	i	-0.1	49.6*	0.0
Cc1cc(/C=N\NC(=O)c2cccs2)c(C)n1-c1ccc2ncccc2c1	4.4	i	-6.9	93.4*	0.0
Cc1c(Cl)cccc1NC(=S)C(=C([O-])c1ccc(Cl)s1)[n+]1ccccc1	x	i	-9.2	x	x
COc1ccc(/C=C/C(=O)Nc2ccccc2C(=O)NCC(c2ccc(OC)cc2)N(C)C)cc1 (stereo not given)	-1.2	i	-0.3	53.9*	0.7
O=C(NCCc1c[nH]c2ccccc12)c1cc([N+](=O)[O-])cc([N+](=O)[O-])c1	21.3	i	1.2	0.1	x
Cc1ccc(C(=O)N2CCN(c3ncccn3)CC2)cc1NC1=NC2CS(=O)(=O)CC2S1 (stereo not given)	-1.5	i	-0.1	-1.6	x
CN1CCN(C2=Nc3cc(Cl)ccc3Nc3ccccc32)CC1	0.2	i	0.9	4.3	x
CCN(C[C@H]1N[C@@](Cc2ccccc2)(C(=O)OC)[C@H]2C(=O)N(Cc3ccccc3)C(=O)[C@@H]12)C(=O)c1ccc(F)cc1	x	i	1.8	4.9	2.0
C=CC[n+]1c(C)csc1Nc1ccc(C)cc1	-3.5	i	1.4	51.6*	0.0
CC(C)[C@H](NC(=O)N1CCn2c1nc1ccccc12)C(=O)NCc1ccccc1Cl	3.4	i	-0.1	6.2	x
O=C(NCCS(=O)(=O)N1CCCCC1)c1ccccc1	19.7	i	-7.1	23.6	x
CCOC(=O)c1c(C)[nH]c(C(=O)COC(=O)c2cccnc2Cl)c1C	x	i	-1.3	-12.3	x
O=C(CCc1nc2ccccc2s1)OCC(=O)c1ccccc1	0.3	i	-0.4	41.6	-11.8
N#Cc1ccc(C(=O)N2CCN(C(=O)C3CCCO3)CC2)cc1 (stereo not given)	x	i	0.7	-9.2	x
COC(=O)c1ccc(C(=S)N2CCOCC2)cc1	-8.8	i	1.6	-6.2	x
Cc1ccc2c(ccc[n+]2CC(=O)c2ccccc2)c1	-4.6	i	8.6	-27.8	x
Clc1ccc(CSc2nncn2-c2ccccn2)cc1	9.1	i	2.4	59.6*	1.8
CCCCCCCCOC(=O)c1ccc(N)cc1	-0.4	i	-0.2	49.6*	7.2
O=C(c1ccc2oc(CCCc3ccccc3)nc2c1)N1CCCC1	0.6	i	2.5	-3.4	x
C=CCNc1ncnc2c1ncn2C1OC(CO)C(O)C1O (stereo not given)	30.8	i	-1.5	11.3	x
CCOCCCNc1nc(C(F)(F)F)nc2c1nnn2Cc1ccccc1Cl	1.1	i	-1.4	10.9	x
N#Cc1c(-c2ccc(Cl)cc2Cl)nc2n(c1=O)CCS2	3.5	i	-41.2	92.0*	-6.7
CCCNC(=O)c1ccccc1NC(=O)COc1ccc(OC)cc1	-1.6	i	0.9	x	-8.9
Cc1c(NC(=O)c2cc3ccccc3c(=O)s2)c(=O)n(-c2ccccc2)n1C	14.3	i	1.3	53.5*	6.4
COc1cccc(NC(=O)CCN2C(=O)c3cccc([N+](=O)[O-])c3C2=O)c1	-1.3	i	-1.2	-1.0	x
SMILES	Platelet DG rel	Myeloid diff MLP	SENP1 FRET inh	VLA-4 inh	VLA-4 allo CP
Cc1ccc(Nc2ncnc(N)n2)cc1C	-3.6	i	0.3	4.6	x
COC(=O)[C@@]1(Cc2ccccc2)[C@H]2C(=O)N(C)C(=O)[C@H]2[C@H]2CN=C(SCC3CC3)N21	x	i	1.5	x	x
CCOC(=O)c1c(C)[nH]c(C(=O)COC(=O)c2cnccn2)c1C	x	i	0.5	9.5	0.0
O=C(CSc1nnc(Cc2cc(=O)[nH]c(=O)[nH]2)n1-c1ccccc1)N1CCCC1	-1.6	i	10.6	-1.1	1.3
CCCCn1nc2cc(C(=O)NCCc3cccs3)ccc2c1OCC	6.8	i	2.2	-3.7	x
C=CCNc1nc(C(F)(F)F)nc2c1nnn2Cc1ccccc1Cl	5.2	i	3.2	70.0*	-8.6
CC1(C)CSC(C)(C)C(=O)N1	x	i	2.7	x	x
CC(C)N=c1scc(-c2cccs2)n1/N=C/c1ccc(O)c(O)c1O	x	i	12.9	0.0	x
Cc1cccc(CN2CCc3c([nH]c4ccccc34)C2C(C)(C)C)n1 (stereo not given)	-6.0	i	-71.5	0.6	x
COC(=O)[C@]1(Cc2ccccc2)N[C@H](CN(C)C(=O)Nc2ccc(OC)cc2)[C@@H]2C(=O)N(Cc3ccccc3)C(=O)[C@@H]21	x	i	2.4	-2.1	5.1
OC1C(O)C(O)C(O)C(O)C1O (stereo not given)	0.0	i	0.8	51.4*!	3.3
CCN(C(=O)COC(=O)c1cc(=O)c2ccccc2o1)c1c(N)n(Cc2ccccc2)c(=O)[nH]c1=O	0.1	i	-5.3	2.7	x
COc1ccc(C(=O)Nc2ccccc2C(=O)NC(Cc2ccc(O)cc2)C(=O)NNC(=O)c2ccncc2)cc1 (stereo not given)	-1.1	i	0.7	56.1*	0.6
CN(C(=O)COC(=O)/C=C/c1cn(-c2ccccc2)nc1-c1ccc2c(c1)OCCO2)C1CCS(=O)(=O)C1 (stereo not given)	-3.8	i	-0.9	11.2	x
Cc1ccc(NC(=O)Nc2ccccc2C(N)=O)cc1	21.6	i	-0.8	-1.2	8.2
CC(=O)Nc1nc(COc2ccc3ccccc3c2)cs1	2.8	i	3.9	56.2*	5.4
NS(=O)(=O)c1cccc(NC(=O)CCN2C(=O)C3CCCCC3C2=O)c1 (stereo not given)	x	i	2.5	53.2*	-4.9
O=c1cc(Cc2nnc(SCc3ccccc3)n2-c2ccc(Cl)cc2)[nH]c(=O)[nH]1	14.9	i	9.5	1.8	x
Cc1ccc(N(CC(=O)Nc2ccc(Br)c(C)c2)S(=O)(=O)c2c(C)[nH]c(=O)[nH]c2=O)cc1	-1.0	i	-3.0	-5.0	-3.9
CCC(C)C(NC(=O)c1ccc(Cl)cc1)C(=O)O (stereo not given)	18.8	i	1.4	93.2*	3.3
CC(NC(=O)NC1CCCCC1)c1ccc2c(c1)OCO2 (stereo not given)	3.2	i	0.3	40.6	7.8
Cc1cc(C)cc(N(CC(=O)N2CCc3ccccc32)S(=O)(=O)c2c(C)noc2C)c1	3.2	i	0.1	17.5	-3.0
CCOCCCNC(=O)/C(C#N)=C/c1ccc(Cl)c([N+](=O)[O-])c1	16.4	i	1.5	59.1*	36.2
COc1ccccc1/C=N/NC(=O)CCn1cnc2ccccc21	15.6	i	0.5	57.7*	-1.4
CC(=O)Oc1ccc(NC(=O)Cc2ccccc2)c(C(=O)O)c1	21.3	i	-3.4	51.6*	-1.6
CCCCCCCCNC(=O)/C(C#N)=C/c1ccc(SC)cc1	-3.1	i	-11.0	0.5	0.3
CCS(=O)(=O)c1ccc(N)cc1	18.4	i	4.3	57.5*	7.3
Cc1cccc(NC(=S)N(CCCN2CCOCC2)Cc2ccccn2)c1	10.3	i	0.9	0.5	x
CC(C)Oc1ccccc1C1CC(=O)Nc2cc3c(cc21)OCO3 (stereo not given)	-5.9	i	0.7	56.8*	42.2*
